Source: PubChem BioAssay
SMARCA2 act = activators of SMARCA2 function. 370,000 tested, 1% active. MG213 cells, MMTV-luciferase reporter, dexamethasone, overnight. activation, % at 9.1 µM; in the data active means activation above about 7.8%;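 further: 0% = vehicle wells and 100% = reference activator wells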
MC4R antagonist = human MC4R antagonism in cAMP assay; 360,000 tested, 0.48% active; inhibition, % at 6.5 µM; MC4R-expressing cells, MTII-stimulated cAMP, LANCE TR-FRET;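 active means inhibition above its plate's cutoff, the mean of tested wells on that plate plus 3 SD, cut at about 29% in these data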;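 further: 0% = Melanotan II alone and 100% = Melanotan II plus saturating MCL0020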
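material = U2OS cells stably expressing human melanocortin 4 receptor (MC4R) | also added = Melanotan II challenge | dosing = single nominal compound dose of 6.5 µM | detection = TR-FRET with Eu-cAMP and labeled anti-cAMP, 671 nm | replication = singlicate | timing = compound 30 min, challenge 1 h, detection 1 h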
MC4R barr agon = activates human MC4R beta-arrestin recruitment. U2OS MC4R beta-arrestin complementation, luminescence; percent of melanotan II response, DMSO zero. activation, % at 8.9 µM. P32245. AID 540308. 360,000 tested, 0.98% active;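 active means activation above a per-plate cutoff, the mean activation of sample wells on that plate plus 3 SD, cut at about 8% in these data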
MPTP block = blocks calcium-induced mitochondrial swelling | isolated mouse mitochondria, Ca2+ swelling absorbance, 30 min | inhibition, % at 10 µM | 360,000 tested, 1.4% active | AID 602449;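 active means inhibition of 50% or more, scaled per plate between neutral and stimulator controls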;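 further: 0% = DMSO wells given calcium and 100% = 1 mM EGTA wells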
ATG4B inhibitor = inhibitors of human ATG4B cysteine protease; Q9Y4P1; ATG4B cleavage of LC3-PLA2, NBD-HPC fluorescence, 1 h; inhibition, % at 8.33 µM; 340,000 tested, 0.51% active; AID 504462; in the data active means inhibition above about 40%
Target sequence (Q9Y4P1 whole entry, looked up): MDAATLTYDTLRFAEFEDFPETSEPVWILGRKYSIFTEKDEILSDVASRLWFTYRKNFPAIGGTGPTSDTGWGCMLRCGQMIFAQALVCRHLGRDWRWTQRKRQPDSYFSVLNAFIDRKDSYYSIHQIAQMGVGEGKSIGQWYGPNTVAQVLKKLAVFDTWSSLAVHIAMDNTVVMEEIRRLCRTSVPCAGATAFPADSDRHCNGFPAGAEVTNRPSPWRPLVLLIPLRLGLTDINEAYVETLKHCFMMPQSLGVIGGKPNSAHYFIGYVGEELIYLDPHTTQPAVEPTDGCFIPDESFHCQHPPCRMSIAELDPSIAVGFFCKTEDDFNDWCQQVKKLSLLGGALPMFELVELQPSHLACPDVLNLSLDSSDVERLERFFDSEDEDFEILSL
Rh123 counter = membrane potential counter-screen of mitochondrial pore inhibitors. inhibition, % at 10 µM. 5,000 tested, 78% active. isolated mitochondria, Rhodamine 123 fluorescence. shares compounds with MPTP block; in the data active means inhibition above about 22%;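 further: 0% = DMSO vehicle and 100% = positive control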
MPTP swell DR = dose response confirmation of mitochondrial permeability transition pore inhibitors; shares compounds with MPTP block; isolated mitochondria swelling, absorbance; IC50, µM; 780 tested, 58% active; in the data active means IC50 below about 20 µM
MPTP counter DR = counter-screen for mitochondrial permeability transition pore inhibitors, dose response. shares compounds with MPTP block. isolated mitochondria counterscreen, fluorescence read-out. IC50, µM. 780 tested, 49% active. AID 651564; in the data active means IC50 below about 80 µM
Active calls of the source: *; . = no result given. Shown are actives, neighbours in structure and some others; about 4.1% of the full set was active somewhere.

SMILES | SMARCA2 act | MC4R antagonist | MC4R barr agon | MPTP block | ATG4B inhibitor | Rh123 counter | others
COCc1nnc(NC(=O)CCCCCN2C(=O)c3ccccc3C2=O)s1 | -2 | 6 | -1 | -2 | 8 | .
c1ccc2c(c1)CCN(c1ncnc3c1[nH]c1ccccc13)C2 | -5 | 9 | -2 | 99* | 27 | 101*
COc1ccc(NC(=O)Nc2cccs2)cc1Cl | 3 | -6 | -2 | 74* | -9 | 80*
O=CNc1cc(-c2cccc(F)c2)cn2c(-c3ccc(F)c(Cl)c3)cnc12 | 3 | 10 | 6 | -1 | . | .
Cc1ccc(NS(=O)(=O)c2ccc3c(c2)C(=O)c2ccccc2C3=O)c(C)c1 | -1 | 4 | -2 | 82* | 11 | 72*
Clc1cccc2c1Sc1ccccc1CC2N1CCNCC1 (centres undefined) | -3 | 1 | 2 | 93* | 19 | -11
CCCCCCCCN1C(=O)[C@@H](CC(=O)NCc2cccc(C(F)(F)F)c2)C[C@@]2(C(=O)OC)C1=C[C@H](COCc1ccccc1)O[C@@H]2C | -2 | . | . | . | . | .
Cc1ccc(C2(C)NC(=O)N(CC(=O)c3ccc4c(c3)OCCO4)C2=O)cc1 (centres undefined) | 1 | 0 | 1 | 0 | -4 | .
COc1ccc(Br)cc1CN(C)CC(O)COc1ccc(Br)cc1 (centres undefined) | -2 | 11 | 3 | 80* | 2 | -1 | MPTP swell DR=18*;MPTP counter DR=42*
O=C(Nc1ccc(Cl)cc1)N1CCN(Cc2nc3ccccc3c(=O)[nH]2)CC1 | -4 | . | . | . | . | .
COc1ccc(/C=C/CN2CCC(C(=O)NC(c3ccc(F)cc3)c3ccc4ccccc4n3)CC2)cc1 (centres undefined) | 5 | 7 | 2 | 4 | . | .
